Reference: ChEMBL document CHEMBL3526056, “Characterization of in vitro glucuronidation clearance of a range of drugs in human kidney microsomes: comparison with liver and intestinal glucuronidation and impact of albumin” (Drug Metab Dispos, 2012)
One block for each compound: values may come before it.

How the values were obtained:
[1] = molecular target: T1, UDP-glucuronosyltransferase 1A1 (Homo sapiens, UniProt P22309); experiment: Ratio of UGT1A1-mediated unbound intrinsic glucuronidation clearance in human intestinal microsomes to UGT1A1-mediated unbound intrinsic glucuronidation clearance in human liver microsomes at 1 uM; assay type: ADME
T1 sequence (P22309 whole entry): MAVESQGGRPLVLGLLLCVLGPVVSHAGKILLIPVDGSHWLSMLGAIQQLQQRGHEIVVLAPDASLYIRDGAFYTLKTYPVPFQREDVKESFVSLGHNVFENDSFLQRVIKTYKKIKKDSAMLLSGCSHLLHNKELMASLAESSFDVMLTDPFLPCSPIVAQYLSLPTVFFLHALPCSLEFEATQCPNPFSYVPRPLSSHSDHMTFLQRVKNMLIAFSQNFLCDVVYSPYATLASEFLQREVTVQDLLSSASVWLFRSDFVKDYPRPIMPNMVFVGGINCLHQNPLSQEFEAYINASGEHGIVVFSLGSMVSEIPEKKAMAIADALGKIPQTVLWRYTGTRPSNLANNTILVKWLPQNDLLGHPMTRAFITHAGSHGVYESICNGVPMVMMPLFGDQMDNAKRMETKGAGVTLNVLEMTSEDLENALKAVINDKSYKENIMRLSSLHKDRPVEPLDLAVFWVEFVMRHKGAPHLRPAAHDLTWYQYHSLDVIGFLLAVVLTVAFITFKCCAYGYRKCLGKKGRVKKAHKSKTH

[2] = Fraction unbound in human kidney microsomes at 1 uM after 30 to 60 mins by LC-MS/MS analysis; assay type: ADME
[3] = molecular target: T1, UDP-glucuronosyltransferase 1A1; experiment: Drug metabolism in human liver microsomes assessed as UGT1A1-mediated unbound intrinsic glucuronidation clearance at 1 uM after 30 to 60 mins by LC-MS/MS analysis; assay type: ADME
[4] = molecular target: T1, UDP-glucuronosyltransferase 1A1; experiment: Drug metabolism in human intestinal microsomes assessed as UGT1A1-mediated unbound intrinsic glucuronidation clearance at 1 uM after 30 to 60 mins by LC-MS/MS analysis in presence of 2% bovine serum albumin; assay type: ADME, Intestine
[5] = molecular target: T1, UDP-glucuronosyltransferase 1A1; experiment: Drug metabolism in human kidney microsomes assessed as UGT1A1-mediated unbound intrinsic glucuronidation clearance at 1 uM after 30 to 60 mins by LC-MS/MS analysis in presence of 2% bovine serum albumin; assay type: ADME
[6] = molecular target: T1, UDP-glucuronosyltransferase 1A1; experiment: Ratio of UGT1A1-mediated unbound intrinsic glucuronidation clearance in human kidney microsomes to UGT1A1-mediated unbound intrinsic glucuronidation clearance in human intestinal microsomes at 1 uM in presence of 2% bovine serum albumin; assay type: ADME
[7] = Unbound intrinsic glucuronidation clearance in human kidney microsomes at 1 uM after 30 to 60 mins by LC-MS/MS analysis in presence of UDP-glucuronosyltransferase and 2% bovine serum albumin; assay type: ADME, microsome
In short: (§1)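 Pooled alamethicin-activated human liver, kidney or intestinal microsomes. […] Duplicate incubations of 30–60 min, with no-cofactor controls. Parent depletion read by LC-MS/MS. k from a single-exponential fit, corrected by fu,inc.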

[8] = molecular target: T1, UDP-glucuronosyltransferase 1A1; experiment: Drug metabolism in human kidney microsomes assessed as UGT1A1-mediated unbound intrinsic glucuronidation clearance at 1 uM after 30 to 60 mins by LC-MS/MS analysis; assay type: ADME
[9] = molecular target: T1, UDP-glucuronosyltransferase 1A1; experiment: Drug metabolism in human liver microsomes assessed as UGT1A1-mediated unbound intrinsic glucuronidation clearance at 1 uM after 30 to 60 mins by LC-MS/MS analysis in presence of 2% bovine serum albumin; assay type: ADME
[10] = Unbound intrinsic glucuronidation clearance in human kidney microsomes at 1 uM after 30 to 60 mins by LC-MS/MS analysis in presence of UDP-glucuronosyltransferase; assay type: ADME, microsome
In short: (§2)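 Alamethicin-activated pooled microsomes (HLM 150 donors; HKM 8; HIM 18). Drug at 1 μM final, preincubated 5 min at 37°C in 0.1 M phosphate pH 7.1 with 3.45 mM MgCl2, 1.15 mM EDTA, 115 μM saccharic acid lactone. Started with […] cofactor (5 mM final), 30–60 min. Cofactor-free controls. Parent depletion by LC-MS/MS, single-exponential k. Corrected by HLM-dialysis fu,inc. Duplicates; n=3 (HIM n=1).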

[11] = Fraction unbound in human liver microsomes at 1 uM […] by LC-MS/MS analysis in presence of 2% bovine serum albumin; assay type: ADME
[12] = Ratio of unbound intrinsic glucuronidation clearance in human kidney microsomes in presence of 2% bovine serum albumin to unbound intrinsic glucuronidation clearance in human kidney microsomes in absence of bovine serum albumin; assay type: ADME, microsome
In short: (§3)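 Ratios of mean scaled unbound CLint,UGT (per g tissue) between tissues, or between with and without BSA. Microsomal depletion assays at 1 μM, or 5 μM for propofol, in pH 7.1 phosphate at 37°C, read by LC-MS/MS. Kidney and liver n = 3, intestine n = 1, each in duplicate.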

[13] = Fraction unbound in human intestinal microsomes at 1 uM after 30 to 60 mins by LC-MS/MS analysis; assay type: ADME, Intestine, Microsome
[14] = Unbound intrinsic glucuronidation clearance in human intestinal microsomes at 1 uM after 30 to 60 mins by LC-MS/MS analysis in presence of UDP-glucuronosyltransferase and 2% bovine serum albumin; assay type: ADME, Intestine, Microsome; in short: as §1
Liver microsome [15] = experiment: Unbound intrinsic glucuronidation clearance in human liver microsomes at 1 uM after 30 to 60 mins by LC-MS/MS analysis in presence of UDP-glucuronosyltransferase and 2% bovine serum albumin; assay type: ADME; in short: as §1
[16] = molecular target: T1, UDP-glucuronosyltransferase 1A1; experiment: Ratio of UGT1A1-mediated unbound intrinsic glucuronidation clearance in human kidney microsomes to UGT1A1-mediated unbound intrinsic glucuronidation clearance in human intestinal microsomes at 1 uM; assay type: ADME
[17] = molecular target: T1, UDP-glucuronosyltransferase 1A1; experiment: Ratio of UGT1A1-mediated unbound intrinsic glucuronidation clearance in human kidney microsomes to UGT1A1-mediated unbound intrinsic glucuronidation clearance in human liver microsomes at 1 uM in presence of 2% bovine serum albumin; assay type: ADME
[18] = Unbound intrinsic glucuronidation clearance in human intestinal microsomes at 1 uM after 30 to 60 mins by LC-MS/MS analysis in presence of UDP-glucuronosyltransferase; assay type: ADME, Intestine, Microsome; in short: as §2
Liver microsome [19] = experiment: Ratio of unbound intrinsic glucuronidation clearance in human liver microsomes in presence of 2% bovine serum albumin to unbound intrinsic glucuronidation clearance in human liver microsomes in absence of bovine serum albumin; assay type: ADME; in short: as §3
[20] = molecular target: T1, UDP-glucuronosyltransferase 1A1; experiment: Drug metabolism in human intestinal microsomes assessed as UGT1A1-mediated unbound intrinsic glucuronidation clearance at 1 uM after 30 to 60 mins by LC-MS/MS analysis; assay type: ADME, Intestine
[21] = molecular target: UDP-glucuronosyltransferase 1A1 (Homo sapiens) (UniProt P22309); experiment: Drug metabolism in human intestinal microsomes assessed as UGT1A1-mediated unbound intrinsic glucuronidation clearance at 1 uM after 30 to 60 mins by LC-MS/MS analysis in presence of 2% bovine serum albumin
[22] = molecular target: T1, UDP-glucuronosyltransferase 1A1; experiment: Ratio of UGT1A1-mediated unbound intrinsic glucuronidation clearance in human intestinal microsomes to UGT1A1-mediated unbound intrinsic glucuronidation clearance in human liver microsomes at 1 uM in presence of 2% bovine serum albumin; assay type: ADME
[23] = Fraction unbound in human liver microsomes at 1 uM after 30 to 60 mins by LC-MS/MS analysis; assay type: ADME
Liver microsome [24] = experiment: Unbound intrinsic glucuronidation clearance in human liver microsomes at 1 uM after 30 to 60 mins by LC-MS/MS analysis in presence of UDP-glucuronosyltransferase; assay type: ADME; in short: as §2
[25] = molecular target: T1, UDP-glucuronosyltransferase 1A1; experiment: Ratio of UGT1A1-mediated unbound intrinsic glucuronidation clearance in human kidney microsomes to UGT1A1-mediated unbound intrinsic glucuronidation clearance in human liver microsomes at 1 uM; assay type: ADME
[26] = Renal clearance in human; assay type: ADME, organism-based, Kidney; conditions: in vivo
[27] = Drug metabolism in human kidney microsomes assessed as UGT1A9/2B7-mediated unbound intrinsic glucuronidation clearance at 1 uM after 30 to 60 mins by LC-MS/MS analysis in presence of 1% bovine serum albumin; assay type: ADME
Liver microsome [28] = experiment: Fraction unbound in human liver microsomes at 1 uM after 30 to 60 mins by LC-MS/MS analysis in presence of 1% bovine serum albumin; assay type: ADME; conditions: microsomes, 1 µM
[29] = Unbound intrinsic glucuronidation clearance in human intestinal microsomes at 1 uM after 30 to 60 mins by LC-MS/MS analysis in presence of UDP-glucuronosyltransferase and 1% bovine serum albumin; assay type: ADME, Intestine, Microsome
Liver microsome [30] = experiment: Unbound intrinsic glucuronidation clearance in human liver microsomes at 1 uM after 30 to 60 mins by LC-MS/MS analysis in presence of UDP-glucuronosyltransferase and 1% bovine serum albumin; assay type: ADME
[31] = Drug metabolism in human intestinal microsomes assessed as UGT1A9/2B7-mediated unbound intrinsic glucuronidation clearance at 1 uM after 30 to 60 mins by LC-MS/MS analysis in presence of 1% bovine serum albumin; assay type: ADME, Intestine
[32] = Drug metabolism in human intestinal microsomes assessed as UGT1A9/2B7-mediated unbound intrinsic glucuronidation clearance at 1 uM after 30 to 60 mins by LC-MS/MS analysis; assay type: ADME, Intestine
[33] = Drug metabolism in human liver microsomes assessed as UGT1A9/2B7-mediated unbound intrinsic glucuronidation clearance at 1 uM after 30 to 60 mins by LC-MS/MS analysis; assay type: ADME
Liver microsome [34] = experiment: Fraction metabolized glucuronidation in human liver microsomes in presence of UDP-glucuronosyltransferase and bovine serum albumin; assay type: ADME
Liver microsome [35] = experiment: Fraction metabolized glucuronidation in human liver microsomes in presence of UDP-glucuronosyltransferase; assay type: ADME
[36] = Drug metabolism in human kidney microsomes assessed as UGT1A9/2B7-mediated unbound intrinsic glucuronidation clearance at 1 uM after 30 to 60 mins by LC-MS/MS analysis; assay type: ADME
[37] = Clearance in iv dosed human; assay type: ADME, organism-based; conditions: in vivo
[38] = Unbound intrinsic glucuronidation clearance in human kidney microsomes at 1 uM after 30 to 60 mins by LC-MS/MS analysis in presence of UDP-glucuronosyltransferase and 1% bovine serum albumin; assay type: ADME, microsome
[39] = Drug metabolism in human liver microsomes assessed as UGT1A9/2B7-mediated unbound intrinsic glucuronidation clearance at 1 uM after 30 to 60 mins by LC-MS/MS analysis in presence of 1% bovine serum albumin; assay type: ADME

Ratio [1]: 0.073 | fraction unbound at 1 µM [2]: 0.18 | CL free [3]: 117 mL/min/g | CL free [4]: 23.8 mL/min/g | CL free [5]: 6.34 mL/min/g | Ratio [6]: 0.266 | CL free [7]: 495 µL/min/mg | CL free [8]: 3.78 mL/min/g | CL free [9]: 207 mL/min/g | CL free [10]: 295 µL/min/mg | fraction unbound at 1 µM [11]: 0.05 | Ratio [12]: 1.7 | fraction unbound at 1 µM [13]: 0.18 | CL free [14]: 1160 µL/min/mg | CL free (Liver microsome [15]): 5180 µL/min/mg | Ratio [16]: 0.439 | Ratio [17]: 0.031 | CL free [18]: 418 µL/min/mg | Ratio (Liver microsome [19]): 1.8 | CL free [20]: 8.61 mL/min/g | CL free [21]: 23.8 mL/min/g | Ratio [22]: 0.115 | fraction unbound at 1 µM [23]: 0.3 | CL free (Liver microsome [24]): 2930 µL/min/mg | Ratio [25]: 0.032
Structure (SMILES): O=C1[C@H](CC[C@H](O)c2ccc(F)cc2)[C@@H](c2ccc(O)cc2)N1c1ccc(F)cc1 [EZETIMIBE]

fraction unbound at 1 µM [2]: 0.99 | CL renal [26]: 0.06 mL/min/kg | CL free [27]: 6.95 mL/min/g | Fu (Liver microsome [28]): 0.02 | CL free [29]: 325 µL/min/mg | CL free (Liver microsome [30]): 1190 µL/min/mg | CL free [31]: 6.7 mL/min/g | CL free [10]: 177 µL/min/mg | CL free [32]: 1.54 mL/min/g | CL free [33]: 30.5 mL/min/g | fraction unbound at 1 µM [13]: 0.98 | Drug metabolism (Liver microsome [34]): 0.65 | Drug metabolism (Liver microsome [35]): 0.62 | CL free [36]: 2.27 mL/min/g | clearance [37]: 4.84 mL/min/kg | CL free [18]: 74.9 µL/min/mg | CL free [38]: 543 µL/min/mg | CL free [39]: 47.4 mL/min/g | fraction unbound at 1 µM [23]: 0.98 | CL free (Liver microsome [24]): 761 µL/min/mg
Structure (SMILES): O=C(O)Cc1ccccc1Nc1c(Cl)cccc1Cl [DICLOFENAC]
